The results in this text go back to PubChem BioAssay.

Assay [1] is described as follows: thallium flux activation in parental CHO cells, counter-screen for KCNQ1 potentiator project (AID 493006). The following applies: parental CHO-K1 cells, FluxOR thallium flux, at 10 µM; stronger effect = higher value. Summed up: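 Assay system: Untransfected host CHO-K1 cells with FluxOR thallium dye | Probe or stimulus: Potassium/thallium depolarization pulse | Schedule: Overnight 37 °C plating, 90 min RT dye, 20 min compound | Detection: Kinetic thallium-flux fluorescence | Read-out: Max-minus-min fluorescence over baseline, percent of buffer-to-R-L3 span | Benchmarks: Low control buffer, high control R-L3 activator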
In general terms: The purpose of a counterscreen is to sort out artefacts and off-target activity.

Assay [2] concerns the target Potassium voltage-gated channel subfamily KQT member 1 (Homo sapiens) (UniProt P51787). As to the kind of experiment: KCNQ1 potassium channel potentiators, confirmation, FluxOR thallium flux, CHO cells, duplicates (AID 493007;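 active = potentiation averaged over duplicate wells exceeding buffer-only control mean by more than 3 SD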;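 as to outcome: cells depolarized by a potassium plus thallium sulfate stimulus after compound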). As to conditions: KCNQ1 cell line, FluxOR thallium flux fluorescence, at 10 µM; stronger effect = higher value, % of reference activator effect, buffer zero. The method, boiled down:
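Material: KCNQ1-expressing CHO cell line; Incubation: FluxOR dye loading 90 min, compound exposure 20 min, room temperature; Detection: FluxOR Tl+ flux fluorescence, 10 s baseline plus 110 s recording; Read-out: percent activation between buffer and R-L3 responses; Control set: buffer-only wells as 0% and R-L3 activator as 100%; Replication: duplicate wells per compound.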

In assay [3] the target is Potassium voltage-gated channel subfamily KQT member 2 (Rattus norvegicus) (UniProt O88943). Put plainly: rat KCNQ2 channel potentiation, selectivity assay for KCNQ1 potentiator project, KCNQ2-CHO-K1 cells (AID 493009;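 active = mean duplicate potentiation above the buffer control mean plus 5 SD of buffer wells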;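 also: assay conditions were tuned for KCNQ1 rather than KCNQ2 modulators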). As to conditions: FluxOR thallium flux fluorescence, at 10 µM; stronger effect = higher value, scaled: buffer 0, activator control 100.
The target in assay [4] is Potassium voltage-gated channel subfamily KQT member 1 (Homo sapiens) (UniProt P51787). As to the kind of experiment: KCNQ1 channel current potentiators, confirmation, orthogonal assay for KCNQ1 potentiator project, IonWorks patch clamp, KCNQ1-CHO cells (AID 493184;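 active = current rise at least 3 SD above the untreated control mean in each of two repeat wells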). As to conditions: automated patch clamp current, at 10 µM; stronger effect = higher value. The method, boiled down: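 assay system = KCNQ1-expressing CHO cells | medium = external bath solution at pH 7.4 | probe or stimulus = 2,000 ms depolarization, -90 to +40 mV | compound dosing = 10 µM final, single point | measured by = automated voltage clamp, amphotericin B perforated patch | measure = percent current increase versus pre-compound level | replication = duplicates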
A general note: The patch-clamp technique gives a direct electrical read-out from membranes.

Each structure is given as a SMILES string. Active and inactive are the calls of the source.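 The calls were made as follows, unless noted: active = duplicate-averaged activation above buffer control mean plus 5 SD of those controls; inactive = the rest.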

Potassium voltage-gated channel subfamily KQT member 2 (Rattus norvegicus), sequence (O88943 whole entry, looked up): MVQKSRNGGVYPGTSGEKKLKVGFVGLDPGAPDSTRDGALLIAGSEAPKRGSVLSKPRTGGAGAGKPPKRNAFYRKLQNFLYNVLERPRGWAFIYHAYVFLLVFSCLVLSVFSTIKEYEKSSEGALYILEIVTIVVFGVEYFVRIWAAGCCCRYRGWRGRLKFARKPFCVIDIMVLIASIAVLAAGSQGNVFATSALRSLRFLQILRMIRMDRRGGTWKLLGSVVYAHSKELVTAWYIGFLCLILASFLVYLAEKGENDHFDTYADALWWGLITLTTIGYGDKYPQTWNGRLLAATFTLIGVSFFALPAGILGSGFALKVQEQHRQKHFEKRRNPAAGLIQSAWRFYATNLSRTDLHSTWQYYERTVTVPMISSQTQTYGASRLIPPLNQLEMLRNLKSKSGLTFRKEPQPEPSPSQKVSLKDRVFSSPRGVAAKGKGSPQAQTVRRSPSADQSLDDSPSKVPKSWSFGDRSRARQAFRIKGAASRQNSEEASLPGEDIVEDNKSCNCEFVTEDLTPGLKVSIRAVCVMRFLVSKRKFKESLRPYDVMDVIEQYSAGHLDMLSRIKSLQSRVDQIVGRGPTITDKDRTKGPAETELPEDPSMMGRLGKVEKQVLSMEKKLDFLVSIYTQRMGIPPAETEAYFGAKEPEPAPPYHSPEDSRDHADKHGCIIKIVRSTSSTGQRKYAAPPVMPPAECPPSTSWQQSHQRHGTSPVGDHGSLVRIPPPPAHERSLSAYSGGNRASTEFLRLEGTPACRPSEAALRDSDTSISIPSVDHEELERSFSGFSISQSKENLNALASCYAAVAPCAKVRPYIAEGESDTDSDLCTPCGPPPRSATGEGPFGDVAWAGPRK
Potassium voltage-gated channel subfamily KQT member 1 (Homo sapiens), sequence (P51787 whole entry, looked up): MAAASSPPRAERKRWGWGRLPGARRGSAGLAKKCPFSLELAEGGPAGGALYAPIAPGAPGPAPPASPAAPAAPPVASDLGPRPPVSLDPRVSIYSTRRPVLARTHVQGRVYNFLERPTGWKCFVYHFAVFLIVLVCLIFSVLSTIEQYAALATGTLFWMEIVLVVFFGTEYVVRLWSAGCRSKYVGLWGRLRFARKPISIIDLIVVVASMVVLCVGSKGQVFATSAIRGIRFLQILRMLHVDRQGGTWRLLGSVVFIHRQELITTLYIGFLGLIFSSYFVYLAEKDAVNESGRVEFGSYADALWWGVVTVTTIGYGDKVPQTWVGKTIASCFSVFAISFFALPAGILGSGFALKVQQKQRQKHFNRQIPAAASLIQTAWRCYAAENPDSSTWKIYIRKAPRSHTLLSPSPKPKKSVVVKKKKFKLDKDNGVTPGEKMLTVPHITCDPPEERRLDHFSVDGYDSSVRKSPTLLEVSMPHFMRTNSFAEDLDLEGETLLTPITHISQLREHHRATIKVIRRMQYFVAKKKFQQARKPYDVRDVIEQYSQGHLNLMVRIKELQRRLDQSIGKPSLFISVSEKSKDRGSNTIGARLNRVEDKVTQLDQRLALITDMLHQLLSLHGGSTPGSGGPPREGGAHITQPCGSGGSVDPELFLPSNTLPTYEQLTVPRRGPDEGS

With `CC(=O)CC1(OC(C)=O)C(=O)N(C)c2ccccc21` (stereo not given), the outcome in assay [1], in assay [2], in assay [3] and in assay [4] was inactive.
On to `C=C[C@@]1(C)CC(=O)[C@]2(O)[C@@]3(C)[C@@H](O)CCC(C)(C)[C@@H]3[C@H](OC(C)=O)[C@H](O)[C@@]2(C)O1`, for which the result in assay [1], in assay [2], in assay [3] and in assay [4] was inactive.
Regarding `CCCCCc1ccc(C(=O)CCCC)c(=S)[nH]1`, the activation in assay [1] is 277% (active). The values for the potentiation in assay [2] and in assay [3] were 154% (active) and 300% (active), respectively. Also, in assay [4], the result was inactive.
For the compound `Cc1ccc(C(=O)COC(=O)COc2ccccc2C)cc1`, the result in assay [1], in assay [2], in assay [3] and in assay [4] was inactive.
Take `O=C(NC(=S)Nc1ccc(C(F)(F)F)cc1)c1csnn1`: the activation in assay [1] is 590% (active). The results for the potentiation in assay [2] and in assay [3] were 269% (active) and 555% (active), respectively. In addition, the outcome in assay [4] was inactive.
Taken in the same sequence, the figures for `COc1cc(CN2CCC(C)CC2)ccc1OCc1ccccc1` were 292% (active), 90% (active), 300% (active) and “inactive”.
Turning to `CO/N=C/CC(=O)Nc1ccc(F)cc1F`, the outcome in assay [1], in assay [2], in assay [3] and in assay [4] was inactive.
As for `C=CCn1c(SCN2C(=O)c3ccccc3C2=O)nc2ccc(Cl)cc2c1=O`, the activation in assay [1] is 152% (active). Besides, the outcome in assay [2], in assay [3] and in assay [4] was inactive.
`Cc1ccc(C(=O)Nc2nc3ccccc3c(=O)s2)cc1`: the activation in assay [1] was 186% (active). The potentiation is 35.5% (active) in assay [2] and 216% (active) in assay [3]. For the same compound, the result in assay [4] was inactive.
For the compound `Cc1ccc(O)c(C(=O)CC(=O)c2ccccc2Cl)c1`, the activation in assay [1] is 158% (active). In addition, the figures for the potentiation in assay [2] and in assay [3] were 72.5% (active) and 144% (active), respectively. Moreover, in assay [4], the outcome was inactive.
The like results for `Cc1ccc(-c2csc(=S)[nH]2)cc1` were, in that order, 628% (active), 189% (active), 643% (active) and “inactive”.
Regarding `Cc1sc2nc(CSc3ccccc3)nc(N3CCN(C)CC3)c2c1C`, the result in assay [1], in assay [2], in assay [3] and in assay [4] was inactive.
As for `CCc1ccc2c(c1)c(N=NC1=NC(=O)CS1)c(O)n2C`, the activation in assay [1] is 162% (active). Also, the potentiation in assay [2] is 30% (active). Also, the result in assay [3] and in assay [4] was inactive.
As for `COc1ccc(S(=O)(=O)NCCCN2CCOCC2)cc1F`, the result in assay [1], in assay [2], in assay [3] and in assay [4] was inactive.
Regarding `O=C1C=C(NCc2ccccc2)c2ccccc2C1=O`, in assay [1], the activation was 140% (active). Besides, in assay [2], the potentiation is 24% (active). The result in assay [3] and in assay [4] was inactive.
On to `CCC(C)NC(=O)c1cc(Cl)c(NC(=O)C2=C(C)OCCS2)cc1OC` (stereo not given), for which the result in assay [1], in assay [2], in assay [3] and in assay [4] was inactive.
As to `Cc1cc(C)c(S(=O)(=O)Nc2cccc3nsnc23)c(C)c1`, the result in assay [1], in assay [2], in assay [3] and in assay [4] was inactive.
As to `O=C(O)CCCN1C(=O)C2C3c4ccccc4C(c4ccccc43)[C@@H]2C1=O` (stereo not given in full), the outcome in assay [1], in assay [2], in assay [3] and in assay [4] was inactive.
As for `COc1ccc(CC(=O)c2ccccc2C(=O)O)cc1`, the outcome in assay [1], in assay [2], in assay [3] and in assay [4] was inactive.
For the compound `Cc1cc(NC(=O)CCC(=O)N(C2CC2)C(C(=O)NC(C)(C)C)c2ccccc2Cl)no1` (stereo not given), the outcome in assay [1], in assay [3] and in assay [4] was inactive. Also, the potentiation in assay [2] was 25.5% (active).
Take `CCC(CC)c1nnc(NC(=O)c2cc(C(=O)OC)cc([N+](=O)[O-])c2)s1`: in assay [1], the activation is 366% (active). Moreover, the potentiation in assay [2] is 179% (active); in assay [3], 419% (active). Besides, the outcome in assay [4] was inactive.
As for `COc1cc(CN2CCN(c3cccc(Cl)c3)CC2)cc(OC)c1OC`, the result in assay [1], in assay [2], in assay [3] and in assay [4] was inactive.
On to `Cc1cc(C)cc(NC(=O)C(Sc2ncnc3ccccc23)c2ccccc2)c1` (stereo not given), for which the outcome in assay [1], in assay [2], in assay [3] and in assay [4] was inactive.
Take `COc1ccc(-c2csc(N(CCCN(C)C)C(=O)c3ccccc3Cl)n2)cc1`: the result in assay [1], in assay [2], in assay [3] and in assay [4] was inactive.
As to `CCOC(=O)c1sc(NC(=O)c2ccncc2)nc1C`, in assay [1], the activation is 161% (active). Also, the potentiation in assay [2] is 54% (active); in assay [3], 166% (active). Besides, the result in assay [4] was inactive.
`CCC1CCc2c(sc(NC(=O)C3CC=CCC3C(=O)O)c2C#N)C1` (stereo not given): the outcome in assay [1], in assay [2], in assay [3] and in assay [4] was inactive.
For `Cc1cc(SCNC(=O)c2ccccc2)ncn1`, the result in assay [1], in assay [2], in assay [3] and in assay [4] was inactive.
Regarding `CC(C)C1Cc2c(sc3[nH]c(=S)n(Cc4ccccc4)c(=O)c23)CO1` (stereo not given), in assay [1], the activation is 404% (active). Besides, the results for the potentiation in assay [2] and in assay [3] were 128% (active) and 362% (active), respectively. In addition, the result in assay [4] was inactive.
In the case of `O=C(COc1ccc(C(=S)N2CCC(Cc3ccccc3)CC2)cc1)N1CCOCC1`, the result in assay [1], in assay [2], in assay [3] and in assay [4] was inactive.
In the case of `CCC(=O)NNc1nc2c(Cl)cccc2s1`, the outcome in assay [1], in assay [2], in assay [3] and in assay [4] was inactive.
